In the library only some 2.6% were active in any assay of this set; here they are far more common.
MC4R antag cAMP: antagonists of human melanocortin 4 receptor (MC4R); MC4R-expressing cells, MTII-stimulated cAMP, LANCE TR-FRET; P32245; AID 540295; 360,000 tested, 0.48% active; inhibition, % at 6.5 µM;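 active means inhibition above its plate's cutoff, the mean of tested wells on that plate plus 3 SD, cut at about 29% in these data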;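 further: 0% = Melanotan II alone and 100% = Melanotan II plus saturating MCL0020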
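Assay system: U2OS cells stably expressing human melanocortin 4 receptor (MC4R) / Dosing: 6.5 µM / Timing: compound 30 min, challenge 1 h, detection 1 h / Measured by: Eu-cAMP/anti-cAMP TR-FRET, emission 671 nm / Replicates: singlicate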
Exocytosis inh: blocks lytic granule exocytosis; AID 651702; 360,000 tested, 0.66% active; inhibition, % at 10 µM; TALL-104 LAMP-1 surface exposure, flow cytometry; cells stimulated with thapsigargin and PMA;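 active means inhibition above about 55%, limit read from the data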
EP2 antag: inhibitors of human EP2 prostaglandin E2 receptor; C6 glioma cells expressing human EP2, cAMP TR-FRET; cells stimulated with saturating PGE2; inhibition, % at 25 µM; 260,000 tested, 0.52% active; AID 1422;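 active means percent inhibition above 40 after rounding to a whole number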;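 further: rat C6 glioma host cells with rolipram phosphodiesterase inhibitor present; the protocol text gives 20 µM as final concentration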
Target sequence (P43116 whole entry, looked up): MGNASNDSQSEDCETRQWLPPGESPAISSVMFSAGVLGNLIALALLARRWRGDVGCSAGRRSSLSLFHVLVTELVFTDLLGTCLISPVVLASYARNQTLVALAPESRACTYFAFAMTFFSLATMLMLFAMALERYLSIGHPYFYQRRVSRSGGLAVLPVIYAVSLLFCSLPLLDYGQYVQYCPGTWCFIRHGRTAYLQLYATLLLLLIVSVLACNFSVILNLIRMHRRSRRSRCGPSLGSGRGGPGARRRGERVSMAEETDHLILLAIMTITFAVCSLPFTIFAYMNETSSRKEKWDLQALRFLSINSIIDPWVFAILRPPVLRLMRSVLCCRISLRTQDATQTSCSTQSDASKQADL
EP2 modulator: modulates human prostaglandin E2 receptor EP2 signaling; P43116; EP2-expressing cells, cAMP HTRF FRET, PGE2 co-stimulation; induction, % at 25 µM; 260,000 tested, 0.83% active;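 active means compounds whose cAMP rise, as percent of the full-agonist control response, exceeds 60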;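 further: rat C6 glioma line stably carrying human EP2 under a CMV promoter; the protocol text gives 20 µM as final concentration; 100% = response of wells given 1 µM PGE2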
MC4R ag barr: activates human MC4R beta-arrestin recruitment | 360,000 tested, 0.98% active | U2OS MC4R beta-arrestin complementation, luminescence; percent of melanotan II response, DMSO zero | AID 540308 | activation, % at 8.9 µM | P32245;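 active means activation above a per-plate cutoff, the mean activation of sample wells on that plate plus 3 SD, cut at about 8% in these data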
T cell modulator: T cell immune modulation candidate; 2C CD8+ T cell-vesicle binding, flow cytometry; active compounds read low; response (vesicle binding), % at 7 µM; 330,000 tested, 0.068% active;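 active means response, share of CD8 T cells binding vesicles, and their 90th percentile fluorescence all below set limits, cut at about 80% in these data, passing the limit was not always enough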;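 further: values below 100% mean blocked vesicle binding to the CD8+ T cells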
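Test system: purified 2C TCR transgenic mouse naive CD8+ T cells. Probe or stimulus: QL9-peptide-loaded Drosophila micro-vesicles bearing Ld, ICAM-1 and B7-1. Incubation: binding step 1.5 h, 37 °C, antibody labelling 20 min, ice. Measured by: flow cytometry of vesicle-bound cells.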
EP2 confirm: EP2 receptor cAMP induction, counter-screens negative; 1,300 tested, 47% active; C6 glioma EP2 cells, cAMP HTRF induction; plus low (about EC15) PGE2 agonist; AID 1080; calls only at 20 µM (by protocol); shares compounds with EP2 modulator;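 active means cAMP induction above 50% in the main assay while under 30% in all four parallel counter assays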;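 further: rat C6 glioma cells stably expressing human EP2 receptor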
* marks the source's active call; other numbers are inactive results.

`CCCC1CCC(c2ccc(OCC)cc2)=CC1=O` (configuration not stated) gave MC4R antag cAMP -7, Exocytosis inh 0, MC4R ag barr -1 and T cell modulator 913.
O=c1[nH]c(N/N=C/c2ccccc2)nc2ccccc12 was read as MC4R antag cAMP 0, Exocytosis inh 3, EP2 antag 6, EP2 modulator 69*, MC4R ag barr -1, T cell modulator 253 and EP2 confirm active.
COC(=O)CCC(=O)N(C)CC1CCCN(CCc2cccc(C(F)(F)F)c2)C1 (configuration not stated) was read as MC4R antag cAMP -1, Exocytosis inh 3, MC4R ag barr 1 and T cell modulator 330.
`CCOc1nsc(OCC)n1` gave MC4R antag cAMP 13, Exocytosis inh -3, EP2 antag 10, EP2 modulator 11, MC4R ag barr -1 and T cell modulator 188.
`O=C1c2cccc3c([N+](=O)[O-])ccc(c23)C(=O)N1c1ccccn1` gave MC4R antag cAMP -5, Exocytosis inh 29, EP2 antag 19, EP2 modulator -42, MC4R ag barr -2 and T cell modulator 368.
`c1ccc(OCCN2CCNCC2)cc1` gave MC4R antag cAMP 1, Exocytosis inh -3 and MC4R ag barr 2.
`CC(C)Cc1nc2sc3c(=O)[nH]cnc3c2c2c1CCC2` gave MC4R antag cAMP -4, Exocytosis inh -1, EP2 antag 5, EP2 modulator 74*, MC4R ag barr -1, T cell modulator 317 and EP2 confirm inactive.
`CCCc1nc(SC2CCCC2)c2c(=O)n(C)c(=O)n(C)c2n1` gave MC4R antag cAMP 1, Exocytosis inh -2, EP2 antag 7, EP2 modulator 79*, MC4R ag barr 0, T cell modulator 268 and EP2 confirm active.
`Cc1ccc(C(O)c2ncc(-c3ccccc3Cl)[nH]2)c(C)c1` (configuration not stated) gave MC4R antag cAMP -1, Exocytosis inh 4 and MC4R ag barr 0.
COC(=O)CSc1nc2c(c(-c3ccc(O)cc3)c1C#N)CCCC2 was read as MC4R antag cAMP 4, Exocytosis inh -1, EP2 antag 3, EP2 modulator 62*, MC4R ag barr 1 and T cell modulator 178.
For CCC(=O)N1CCN(c2ccc(NC(=O)c3ccc([N+](=O)[O-])o3)cc2Cl)CC1 the results were MC4R antag cAMP -10, Exocytosis inh -2, EP2 antag 25, EP2 modulator -41 and MC4R ag barr -1.
Screening COc1ccc(OC2C(=O)N(CCc3ccc(OC)c(OC)c3)C2c2ccc3c(c2)OCO3)cc1 (configuration not stated) returned MC4R antag cAMP 23, Exocytosis inh 0, EP2 antag 16, EP2 modulator 6, MC4R ag barr 3 and T cell modulator 371.
`Cc1nc(C)n(CC(O)COc2ccc(C(=O)c3ccccc3)cc2)n1` (configuration not stated) gave MC4R antag cAMP 0, Exocytosis inh 0, EP2 antag 13, EP2 modulator -16, MC4R ag barr 1 and T cell modulator 273.
Screening CCOC(=O)C1(CCOc2ccccc2)CCN(Cc2cccc3c2OCO3)CC1 returned MC4R antag cAMP 11, Exocytosis inh 16, EP2 antag 1, EP2 modulator 2, MC4R ag barr 2 and T cell modulator inactive.
Screening Cc1cccc(NS(=O)(=O)c2ccc3[nH]c(=O)oc3c2)c1C returned MC4R antag cAMP 1, Exocytosis inh 2, MC4R ag barr -1 and T cell modulator 330.
For CCOc1ccc2cc(C#N)c(SCC(=O)NC(C)CC)nc2c1 (configuration not stated) the results were EP2 antag 19, EP2 modulator 69*, T cell modulator 377 and EP2 confirm inactive.
COc1c(O)cc2c(c1O)[C@@H]1OC(CO)C(O)C(O)[C@H]1OC2=O (some centres not stated) was read as MC4R antag cAMP 1, Exocytosis inh -1 and MC4R ag barr -1.
Screening CCOC(=O)c1cc(CC)sc1NC(=O)c1cc(OC)c(OC)c(OC)c1 returned MC4R antag cAMP 6, Exocytosis inh 21, EP2 antag 10, EP2 modulator 68*, MC4R ag barr 0, T cell modulator 527 and EP2 confirm active.
N#CC1=C(N)S[C@H](C(=O)C23CC4CC(CC(C4)C2)C3)[C@H]1c1ccncc1 was read as MC4R antag cAMP -3, Exocytosis inh 1, EP2 antag 11, EP2 modulator 66*, MC4R ag barr -2, T cell modulator 136 and EP2 confirm inactive.
`Cc1ccc(C)c(SCC(=O)Nc2cccc(S(=O)(=O)NC3=NCCCCC3)c2)c1` gave MC4R antag cAMP -1, Exocytosis inh 0, EP2 antag 11, EP2 modulator -19, MC4R ag barr 2 and T cell modulator 0.
Screening Cc1cccc(N(CC(=O)NC2CCCC2)C(=O)CCC(=O)Nc2ccccn2)c1 returned MC4R antag cAMP 1, Exocytosis inh inconclusive, EP2 antag 8, EP2 modulator 5, MC4R ag barr -1 and T cell modulator 199.
For CNc1ccc(/C=C2\COc3ccccc3C2=O)cc1[N+](=O)[O-] the results were MC4R antag cAMP -2, Exocytosis inh 1, EP2 antag 17, EP2 modulator -12, MC4R ag barr -2 and T cell modulator 250.
CCOC(=O)C1=C(N)OC(C)=C(C#N)C1c1ccco1 (configuration not stated) was read as MC4R antag cAMP -4, Exocytosis inh -19, EP2 antag 10, EP2 modulator 53, MC4R ag barr -1, T cell modulator 285 and EP2 confirm inactive.
`CC(=O)OCC(=O)[C@@]12OC(C)(C)O[C@@H]1C[C@H]1[C@H]3CC=C4C[C@@H](O)CC[C@]4(C)[C@@H]3CC[C@@]12C` gave EP2 antag 40*, EP2 modulator 52 and EP2 confirm inactive.
Screening CC1CCc2cc(F)cc3c(O)c(C(=O)NCc4ccco4)c(=O)n1c23 (configuration not stated) returned MC4R antag cAMP 3, Exocytosis inh 0, EP2 modulator 69*, MC4R ag barr -2 and EP2 confirm inactive.
